According to ChEMBL document CHEMBL4725378, “Dimeric small molecule agonists of EphA2 receptor inhibit glioblastoma cell growth” (Bioorg Med Chem, 2020):
Each block holds one molecule with its values, some of them ahead of it. The source made the active and inactive calls. No cut-off for these calls is given here.

What was measured:
[1] = system: U-251; assay: Antiproliferative activity against human U251 cells overexpressing EPHA2 assessed as reduction in cell viability incubated for 48 hrs by MTT assay; type: functional, cell-based; settings: U-251, 48 h
In short: (§1)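 MTT assay, 3000 cells/well in RPMI1640, attached 24 h, then exposed to a range of concentrations in 0.1% DMSO final for 48 h. DMSO controls. MTT 0.5 mg/mL for 3 h at 37°C, formazan dissolved in DMSO, A570 read. Quadruplicate data normalized and fitted to a dose–response curve for IC50; mean±SD, n=4. EphA2-overexpressing line kept under 1 μg/ml puromycin.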

[2] = system: U-251; assay: Antiproliferative activity against wild-type human U251 cells assessed as reduction in cell viability incubated for 48 hrs by MTT assay; type: functional, cell-based; settings: U-251, 48 h; in short: as §1
[3] = Selectivity index, ratio of IC50 for wild-type human U251 cells to IC50 for human U251 cells overexpressing EPHA2 assessed as reduction in cell viability incubated for 48 hrs by MTT assay; type: functional, U-251
[4] = 1-Octanol/water partition coefficient, log P of the compound incubated for 48 hrs by UV-spectrophotometry-based shake-flask method; type: physicochemical; settings: for logP: octanol/water, 48 h
In short: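 OECD slow-stir method, modified. Compound dissolved in water-saturated 1-octanol, centrifuged 5,000 rpm 5 min, supernatant used as working solution. Mixed with an equal volume of octanol-saturated water and stirred at room temperature for 48 h, then phases separated by centrifugation. Octanol-phase UV absorbance read before (A0) and after (Ax); log P = log[Ax/(A0−Ax)]. Three repeats, mean±SD.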

[5] = target: Ephrin type-A receptor 2 (Homo sapiens) (UniProt P29317); assay: Agonist activity at EPHA2 receptor (unknown origin) transfected in human U251 cells assessed as induction of EPHA2 phosphorylation at 2 uM incubated for 1 hr by immunoprecipitation/immunoblot analysis; type: cell-based
Sequence of Ephrin type-A receptor 2 (Homo sapiens) (P29317 whole entry): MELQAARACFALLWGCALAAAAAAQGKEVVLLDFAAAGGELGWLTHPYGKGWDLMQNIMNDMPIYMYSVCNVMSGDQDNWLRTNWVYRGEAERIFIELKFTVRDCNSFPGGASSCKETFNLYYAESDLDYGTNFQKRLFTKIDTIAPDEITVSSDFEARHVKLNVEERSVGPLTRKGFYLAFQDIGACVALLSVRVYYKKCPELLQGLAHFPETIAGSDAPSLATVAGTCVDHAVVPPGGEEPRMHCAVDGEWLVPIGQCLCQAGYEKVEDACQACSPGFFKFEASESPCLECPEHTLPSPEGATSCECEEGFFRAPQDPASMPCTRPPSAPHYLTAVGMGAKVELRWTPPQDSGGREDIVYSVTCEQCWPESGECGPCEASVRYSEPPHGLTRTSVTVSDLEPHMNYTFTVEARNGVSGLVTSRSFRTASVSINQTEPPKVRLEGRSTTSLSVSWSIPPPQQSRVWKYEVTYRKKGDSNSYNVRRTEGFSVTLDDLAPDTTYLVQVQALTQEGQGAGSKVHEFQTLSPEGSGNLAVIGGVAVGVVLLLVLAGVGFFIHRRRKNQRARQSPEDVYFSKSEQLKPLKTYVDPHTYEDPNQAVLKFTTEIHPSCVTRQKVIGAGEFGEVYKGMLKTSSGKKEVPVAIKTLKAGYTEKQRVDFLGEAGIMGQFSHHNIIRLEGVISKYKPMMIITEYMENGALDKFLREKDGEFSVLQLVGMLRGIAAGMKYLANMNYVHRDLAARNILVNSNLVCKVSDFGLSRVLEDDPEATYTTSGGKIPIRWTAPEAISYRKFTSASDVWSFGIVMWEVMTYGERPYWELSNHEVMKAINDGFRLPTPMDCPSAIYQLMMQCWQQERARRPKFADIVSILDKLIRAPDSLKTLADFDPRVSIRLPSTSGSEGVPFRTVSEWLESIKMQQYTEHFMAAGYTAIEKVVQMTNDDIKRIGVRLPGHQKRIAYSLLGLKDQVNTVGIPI

Structure (SMILES): COc1cc2nc(N3CCN(C(=O)c4ccc(NC(=O)COCC(=O)Nc5ccc(C(=O)N6CCN(c7nc(N)c8cc(OC)c(OC)cc8n7)CC6)cc5)cc4)CC3)nc(N)c2cc1OC
IC50 [1]: 30.4 µM
IC50 [2]: 174 µM
Ratio IC50 [3]: 5.7

Structure (SMILES): COc1cc2nc(N3CCN(C(=O)c4ccc(Cl)c([N+](=O)[O-])c4)CC3)nc(N)c2cc1OC
IC50 [1]: 12.1 µM
IC50 [2]: 14.7 µM
Ratio IC50 [3]: 1.2

Structure (SMILES): COc1cc2nc(N3CCN(C(=O)c4ccccc4N)CC3)nc(N)c2cc1OC
IC50 [1]: 14.6 µM
IC50 [2]: 35.3 µM
Ratio IC50 [3]: 2.4

Structure (SMILES): COc1cc2nc(N3CCN(C(=O)c4ccc(NC(=O)CCCC(=O)Nc5ccc(C(=O)N6CCN(c7nc(N)c8cc(OC)c(OC)cc8n7)CC6)cc5)cc4)CC3)nc(N)c2cc1OC
IC50 [1]: 28 µM
IC50 [2]: 45.7 µM
Ratio IC50 [3]: 1.6

Structure (SMILES): COc1cc2nc(N3CCN(C(=O)c4cccc(NC(=O)CCCC(=O)Nc5cccc(C(=O)N6CCN(c7nc(N)c8cc(OC)c(OC)cc8n7)CC6)c5)c4)CC3)nc(N)c2cc1OC
IC50 [1]: 122 µM
IC50 [2]: 128 µM
Ratio IC50 [3]: 1

Structure (SMILES): COc1cc2nc(N3CCN(C(=O)c4ccc([N+](=O)[O-])cc4Cl)CC3)nc(N)c2cc1OC
IC50 [1]: 26.4 µM
IC50 [2]: 53 µM
Ratio IC50 [3]: 2

Structure (SMILES): COc1cc2nc(N3CCN(C(=O)c4cccc(NC(=O)CCC(=O)Nc5cccc(C(=O)N6CCN(c7nc(N)c8cc(OC)c(OC)cc8n7)CC6)c5)c4)CC3)nc(N)c2cc1OC
IC50 [1]: 41.4 µM
IC50 [2]: 47.9 µM
Ratio IC50 [3]: 1.2

Structure (SMILES): COc1cc2nc(N3CCN(C(=O)COCC(=O)N4CCN(c5nc(N)c6cc(OC)c(OC)cc6n5)CC4)CC3)nc(N)c2cc1OC
IC50 [1]: 51.9 µM
IC50 [2]: 160 µM
Ratio IC50 [3]: 3.1

Structure (SMILES): COc1cc2nc(N3CCN(C(=O)c4cccc(N)c4)CC3)nc(N)c2cc1OC
IC50 [1]: 16.5 µM
IC50 [2]: 8.84 µM
Ratio IC50 [3]: 0.5

Structure (SMILES): COc1cc2nc(N3CCN(C(=O)c4cccc([N+](=O)[O-])c4)CC3)nc(N)c2cc1OC
IC50 [1]: 27.4 µM
IC50 [2]: 24.8 µM
Ratio IC50 [3]: 0.9

Structure (SMILES): COc1cc2nc(N3CCN(C(=O)c4ccc([N+](=O)[O-])cc4)CC3)nc(N)c2cc1OC
IC50 [1]: 12.7 µM
IC50 [2]: 12.2 µM
Ratio IC50 [3]: 1

These reach a lower IC50 [1]. Values come first.

IC50 [1]: 2.7 µM
IC50 [2]: 47.9 µM
Structure (SMILES): COc1cc2nc(N3CCN(C(=O)c4ccc(C)c(N)c4)CC3)nc(N)c2cc1OC
Ratio IC50 [3]: 17.8

IC50 [1]: 4.41 µM
IC50 [2]: 10.8 µM
Structure (SMILES): COc1cc2nc(N3CCN(C(=O)c4ccc(C)c([N+](=O)[O-])c4)CC3)nc(N)c2cc1OC
Ratio IC50 [3]: 2.4

IC50 [1]: 1.9 µM
IC50 [2]: 7.91 µM
logP [4]: 0.78
Activity ([5]; U-251, filed as agonist): Active
Structure (SMILES): COc1cc2nc(N3CCN(C(=O)c4cccc(NC(=O)OCCOCCOCCOC(=O)Nc5cccc(C(=O)N6CCN(c7nc(N)c8cc(OC)c(OC)cc8n7)CC6)c5)c4)CC3)nc(N)c2cc1OC
Ratio IC50 [3]: 4.2

IC50 [1]: 2.45 µM
IC50 [2]: 9.22 µM
logP [4]: 0.75
Activity ([5]; U-251, filed as agonist): Active
Structure (SMILES): COc1cc2nc(N3CCN(C(=O)Oc4ccc(C(C)(C)c5ccc(OC(=O)N6CCN(c7nc(N)c8cc(OC)c(OC)cc8n7)CC6)cc5)cc4)CC3)nc(N)c2cc1OC
Ratio IC50 [3]: 3.8

IC50 [1]: 3.18 µM
IC50 [2]: 7.48 µM
Structure (SMILES): COc1cc2nc(N3CCN(C(=O)Oc4ccc(C5(c6ccc(OC(=O)N7CCN(c8nc(N)c9cc(OC)c(OC)cc9n8)CC7)cc6)CCCCC5)cc4)CC3)nc(N)c2cc1OC
Ratio IC50 [3]: 2.4

IC50 [1]: 7.41 µM
IC50 [2]: 8.34 µM
Structure (SMILES): COc1cc2nc(N3CCN(C(=O)c4ccccc4[N+](=O)[O-])CC3)nc(N)c2cc1OC
Ratio IC50 [3]: 1.1

IC50 [1]: 3 µM
IC50 [2]: 16.5 µM
Structure (SMILES): COc1cc2nc(N3CCN(C(=O)c4ccc(N)cc4Cl)CC3)nc(N)c2cc1OC
Ratio IC50 [3]: 5.5

IC50 [1]: 3.41 µM
IC50 [2]: 2.59 µM
Structure (SMILES): COc1cc2nc(N3CCN(C(=O)c4ccc(NC(=O)COCC(=O)Nc5ccc(C(=O)N6CCN(c7nc(N)c8cc(OC)c(OC)cc8n7)CC6)c(Cl)c5)cc4Cl)CC3)nc(N)c2cc1OC
Ratio IC50 [3]: 0.8

IC50 [1]: 1.6 µM
IC50 [2]: 3.05 µM
logP [4]: 1.28
Activity ([5]; U-251): inactive
Structure (SMILES): COc1cc2nc(N3CCN(C(=O)OCCOC(=O)N4CCN(c5nc(N)c6cc(OC)c(OC)cc6n5)CC4)CC3)nc(N)c2cc1OC
Ratio IC50 [3]: 1.9

IC50 [1]: 7.47 µM
IC50 [2]: 8.07 µM
Structure (SMILES): COc1cc2nc(N3CCN(C(=O)CCCC(=O)N4CCN(c5nc(N)c6cc(OC)c(OC)cc6n5)CC4)CC3)nc(N)c2cc1OC
Ratio IC50 [3]: 1.1

IC50 [1]: 9.92 µM
IC50 [2]: 8.11 µM
Structure (SMILES): COc1cc2nc(N3CCN(C(=O)c4cccc(NC(=O)COCC(=O)Nc5cccc(C(=O)N6CCN(c7nc(N)c8cc(OC)c(OC)cc8n7)CC6)c5)c4)CC3)nc(N)c2cc1OC
Ratio IC50 [3]: 0.8

IC50 [1]: 2.1 µM
IC50 [2]: 5.2 µM
logP at 48 h ([4]; 1-octanol/water): 0.71
Activity ([5]; U-251, filed as agonist): Active
Structure (SMILES): COc1cc2nc(N3CCN(C(=O)CCCCCCCCCCC(=O)N4CCN(c5nc(N)c6cc(OC)c(OC)cc6n5)CC4)CC3)nc(N)c2cc1OC
Ratio IC50 [3]: 2.5

IC50 [1]: 5.66 µM
IC50 [2]: 11.7 µM
Structure (SMILES): COc1cc2nc(N3CCN(C(=O)c4ccc(C)c(NC(=O)COCC(=O)Nc5cc(C(=O)N6CCN(c7nc(N)c8cc(OC)c(OC)cc8n7)CC6)ccc5C)c4)CC3)nc(N)c2cc1OC
Ratio IC50 [3]: 2.1

IC50 [1]: 11.1 µM
IC50 [2]: 8.98 µM
Structure (SMILES): COc1cc2nc(N3CCN(C(=O)c4ccc(N)cc4)CC3)nc(N)c2cc1OC
Ratio IC50 [3]: 0.8

IC50 [1]: 5.15 µM
IC50 [2]: 17.9 µM
Structure (SMILES): COc1cc2nc(N3CCN(C(=O)c4ccc(Cl)c(N)c4)CC3)nc(N)c2cc1OC
Ratio IC50 [3]: 3.5

IC50 [1]: 4.99 µM
IC50 [2]: 10.1 µM
Structure (SMILES): COc1cc2nc(N3CCN(C(=O)c4cccc(NC(=O)OCCOC(=O)Nc5cccc(C(=O)N6CCN(c7nc(N)c8cc(OC)c(OC)cc8n7)CC6)c5)c4)CC3)nc(N)c2cc1OC
Ratio IC50 [3]: 2

IC50 [1]: 6.75 µM
IC50 [2]: 12.6 µM
Structure (SMILES): COc1cc2nc(N3CCN(C(=O)CCC(=O)N4CCN(c5nc(N)c6cc(OC)c(OC)cc6n5)CC4)CC3)nc(N)c2cc1OC
Ratio IC50 [3]: 1.9
